Screening results (PubChem)
CHT block – inhibits the human high affinity choline transporter; B-score at 10 µM; Q9GZV3; CHT-expressing cells, membrane potential dye, choline response; stronger effect = lower value; 0.86% of 310,000 active;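 active means B-score over 3 SD under the library average, and starting fluorescence ratio not unusually high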;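 further: choline stimulus applied at its EC90 after an EC20 pre-addition; B-score computed on integrated fluorescence ratio after choline addition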
Target sequence (Q9GZV3 whole entry, looked up): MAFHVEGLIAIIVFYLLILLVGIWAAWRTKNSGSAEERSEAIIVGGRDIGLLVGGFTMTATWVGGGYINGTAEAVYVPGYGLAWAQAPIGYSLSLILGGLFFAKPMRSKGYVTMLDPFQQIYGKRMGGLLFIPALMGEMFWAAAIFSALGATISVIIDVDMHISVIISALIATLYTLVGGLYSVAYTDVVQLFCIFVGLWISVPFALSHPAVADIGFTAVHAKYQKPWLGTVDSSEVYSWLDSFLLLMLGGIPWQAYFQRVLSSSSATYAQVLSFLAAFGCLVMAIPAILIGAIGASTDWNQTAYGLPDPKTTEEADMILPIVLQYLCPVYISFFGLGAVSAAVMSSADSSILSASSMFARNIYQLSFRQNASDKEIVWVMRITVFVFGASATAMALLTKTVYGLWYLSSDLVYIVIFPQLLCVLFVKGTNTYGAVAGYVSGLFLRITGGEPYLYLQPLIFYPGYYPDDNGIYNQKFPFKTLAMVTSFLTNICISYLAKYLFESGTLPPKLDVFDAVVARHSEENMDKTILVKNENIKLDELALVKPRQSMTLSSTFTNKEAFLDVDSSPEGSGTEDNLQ
Pemphigus Ab inh – blocks pemphigus antibody binding to human desmoglein-3. P32926. DSG3-coupled beads, scFv-anti-DSG3-GFP binding, flow cytometry; stronger effect = lower value. binding (percent of control), % at 10 µM. 0.48% of 310,000 active. AID 588358;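 active means binding more than 3 SD below its plate's average and above zero; inconclusive means below that plate limit but binding exactly zero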;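 further: hits lower antibody fragment binding to DSG3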
GPR7 antagonist – human neuropeptides B/W receptor 1 antagonism | inhibition, % at 4.4 µM | AID 1861 | GPR7-expressing cells, fluorescence antagonist assay | 1.1% of 290,000 active; in the data active means inhibition above about 16%, passing the limit was not always enough;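 further: cells stimulated with the agonist NPW; 0% = agonist with vehicle and 100% = vehicle without agonist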
CHT PAM – allosterically activates the human high affinity choline transporter. CHT-expressing cells, membrane potential dye, choline EC20; stronger effect = higher value; LV-AA mutant CHT in HEK293 cells. B-score at 10 µM. Q9GZV3. AID 488977. 0.49% of 310,000 active;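 active means initial fluorescence not abnormally high and integrated response B-score, plate-corrected, over 3 SD above library mean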
T cell HTS – T cell immune modulation candidate; 2C CD8+ T cell-vesicle binding, flow cytometry; stronger effect = lower value; response (vesicle binding), % at 7 µM; 0.068% of 330,000 active; AID 2052;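 active means response, share of CD8 T cells binding vesicles, and their 90th percentile fluorescence all below set limits, cut at about 80% in these data, passing the limit was not always enough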;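 further: values below 100% mean blocked vesicle binding to the CD8+ T cells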
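Material: 2C TCR transgenic mouse naive CD8+ T cells, MACS-purified. Also added: QL9-charged Drosophila Ld/ICAM-1/B7-1 vesicles. Timing: binding 1.5 h at 37 °C. Measured by: high-throughput flow cytometry with anti-B7-1 and anti-CD8 staining. Read-out: percent CD8+ FL2 mean versus row control. Controls: Unloaded micro-vesicles (low), QL9 vesicles with 0.7% DMSO (high).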
p-CIP stab down – p/CIP protein destabilization; Q05BA5; F442A p/CIP-EGFP cells, EGFP fluorescence, 16 h; decrease of EGFP signal, % at 10 µM; 0.01% of 290,000 active;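 active means EGFP signal decrease of at least 30% at 10 µM or well 3 SD below plate mean, unless failing retest; inactive means the rest, including hits failing retest or dose response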
GPR7 antag conf – human GPR7 antagonism, confirmation assay | shares compounds with GPR7 antagonist | GPR7-expressing cells, calcium fluorescence antagonist mode | AID 1952 | inhibition, % at 4.4 µM | 52% of 2,400 active; in the data active means inhibition above about 24%;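 further: stimulated with the GPR7 agonist NPW; 0% = agonist plus vehicle and 100% = vehicle alone without agonist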
MCHR1 antag – antagonizes human MCHR1, a GPR7 antagonist counter-screen; shares compounds with GPR7 antagonist; MCHR1-expressing cells, fluorescence antagonist assay; inhibition, % at 4.4 µM; 62% of 2,400 active; in the data active means inhibition above about 22%;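 further: 0% = vehicle with agonist and 100% = vehicle without agonist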
An asterisk follows results filed as active; i = inactive; ? = inconclusive; / = no result shown. Compounds with a hit are over-represented: about 2.3% of the library has one in this group of screens.

SMILES	CHT block	Pemphigus Ab inh	GPR7 antagonist	CHT PAM	T cell HTS	p-CIP stab down	GPR7 antag conf	MCHR1 antag
COC(=O)Cc1ccc(NC(=S)N2CCN(C)CC2)cc1	i	86.5	33.9*	i	239.5	-5.7	-6.1	13.0
O=[N+]([O-])c1ccc(N2CCN(Cc3cccc([N+](=O)[O-])c3)CC2)cc1	i	95.6	37.4*	i	276.6	4.5	55.7*	63.1*
Clc1cccc(-c2nnc(SC/C=C/c3ccccc3)n2Cc2ccco2)c1	i	103.0	26.6*	7.3*	354.4	4.5	43.8*	72.4*
COc1ccc(Nc2sc(C(=O)c3ccc(Cl)cc3)c(N)c2C(=O)Nc2ccccc2OC)cc1	i	100.7	71.2*	i	i	2.2	92.9*	99.7*
CC1C=CC=CC=CC=CC=CC=CC=CC(OC2OC(C)C(O)C(N)C2O)CC2OC(O)(CC(O)CC(O)C(O)CCC(O)CC(O)CC(=O)OC(C)C(C)C1O)CC(O)C2C(=O)O (centres undefined)	/	115.1	/	/	/	/	/	/
CCCCn1c(=N)n(CC(O)c2ccccc2)c2ccccc21 (centres undefined)	i	88.5	31.0*	i	604.0	8.0	3.8	8.7
CN1C(=O)C(/C(N)=N/NC(=O)c2ccccc2)C2CC1(C)Oc1ccccc12 (centres undefined)	i	105.4	98.6*	i	284.1	8.2	8.8	-3.5
CCOC(=O)C1(CCOc2ccccc2)CCN(Cc2ccncc2)CC1	i	103.8	-5.4	i	165.7	-4.2	/	/
C[C@H](CO)N1C[C@H](C)[C@@H](CN(C)S(=O)(=O)c2ccc3ccccc3c2)OCc2cnnn2CCCC1=O	/	106.6	/	/	/	/	/	/
O=C(c1cc[n+]([O-])cc1)N1CCc2c([nH]c3ccccc23)C1c1ccccc1Cl (centres undefined)	i	/	30.9*	i	158.0	6.9	11.6	6.7
CCN1CCN(c2ccc(S(=O)(=O)N3CCOCC3)cc2NC(=O)C(C)Oc2ccc(F)cc2)CC1 (centres undefined)	/	100.5	/	/	346.9	/	/	/
CC(C)C[C@H]1CN=C(Nc2ccccc2)N1CC1CCC(C)CC1 (some centres undefined)	i	102.7	33.2*	i	428.6	-13.0	29.7*	21.8*
CC1(C)CC(=O)C/C(=N/NC(=O)COc2ccc3ccccc3c2Br)C1	i	97.4	104.3*	i	169.6	-4.6	-1.2	1.3
COc1ccc(-n2c(Cc3ccccc3)nnc2SCc2ccc([N+](=O)[O-])cc2)cc1	i	107.3	5.4	i	248.4	2.0	/	/
CN1OC[C@@H]2CN(Cc3ccccc3)[C@H](c3cccc(-c4ccccc4)c3)C[C@@H]21	/	103.0	/	/	/	/	/	/
CC(=O)c1ccc2c3c(cc(C)c2c1)CCCC3	/	123.4	/	/	/	/	/	/
COc1ccc(C)cc1NC(=O)c1ccc(N(C)S(C)(=O)=O)cc1	i	101.0	30.8*	i	370.6	6.4	7.1	15.6
NC(=O)CN1CCOCCN(CC(N)=O)CCOCC1	i	/	/	i	473.2	-12.4	/	/
CCc1nc(N=C(N)N)nc2ccccc12	i	/	-1.8	i	435.8	-2.4	/	/
COc1ccccc1S(=O)(=O)N(C)C[C@@H]1OCc2cn(nn2)CCCC(=O)N([C@@H](C)CO)C[C@H]1C	/	107.5	/	/	/	/	/	/
Cc1nc(C)c(-c2ccc(SCC(=O)Nc3cccc(Cl)c3)nn2)s1	i	117.9	33.2*	i	131.0	-15.4	47.9*	66.6*
Cc1nc(NCc2ccccn2)c2c3c(sc2n1)CCCC3	i	110.9	31.8*	i	260.7	-10.5	25.1*	21.5*
COC(=O)C[C@H]1C[C@H]2c3cc(NC(=O)Nc4ccc(C(F)(F)F)cc4)ccc3O[C@H]2[C@@H](CO)O1	/	108.3	/	/	/	/	/	/
N#CC1(c2ccccc2)CCC(NCCc2ccccc2)CC1 (centres undefined)	i	100.4	40.2*	i	263.9	-1.6	7.3	1.9
Cc1cccc(-c2nc(CN3CCCC(C(=O)NC4CCCCCC4)C3)c(C)o2)c1 (centres undefined)	i	104.2	-0.7	i	211.1	-1.9	/	/
SMILES	CHT block	Pemphigus Ab inh	GPR7 antagonist	CHT PAM	T cell HTS	p-CIP stab down	GPR7 antag conf	MCHR1 antag
CC(=O)c1cccc(NC(=O)CSc2ccc(-c3sc(C)nc3C)nn2)c1	i	108.5	8.3	i	315.1	-7.7	/	/
CCCN(CC(=O)Nc1ccc(F)c(F)c1F)CC(=O)Nc1c(Cl)cccc1Cl	i	98.1	22.4*	i	203.1	-5.5	25.2*	25.0*
COc1ccccc1-n1c(C)c2c(OC)cccc(=O)c2c1C	i	128.4	-11.7	i	279.3	-9.3	/	/
COc1ccccc1NC(=O)C(C)OC(=O)C1CCN(S(=O)(=O)c2ccccc2C(F)(F)F)CC1 (centres undefined)	/	104.1	/	/	/	/	/	/
CN(CCc1ccccc1)C(=O)c1ccc(NC(=O)Cc2ccc(NC(=O)C3CCCN(C(=O)C4CCCC4)C3)cc2)cc1 (centres undefined)	/	98.9	/	/	/	/	/	/
O=C(Nc1ccc(S(=O)(=O)Nc2ncccn2)cc1)C12CC3CC(CC(Cl)(C3)C1)C2	/	99.2	/	/	442.7	/	/	/
Cc1nc(C(=O)N2CCc3c([nH]c4ccccc34)C2c2cc(F)ccc2F)cs1 (centres undefined)	i	94.2	21.7*	i	414.4	20.2	1.0	8.7
COc1ccccc1NC(=O)Oc1cccc(OC(=O)c2ccccc2)c1	i	106.8	21.3	i	116.4	2.6	10.2	20.5
Cc1ccc(C(=O)c2oc3ccc(Cl)cc3c2NC(=O)CN2CCN(C)CC2)cc1	i	105.7	23.8*	i	272.5	2.1	29.1*	42.3*
COc1cc(NC(=O)Nc2cccc([N+](=O)[O-])c2)cc(OC)c1	i	100.0	28.4*	i	i	-3.6	5.5	73.9*
COC(=O)c1c(C)n(-c2ccc(OC)cc2)c2ccc(O)cc12	i	112.7	-14.2	i	428.7	-0.1	/	/
CN(C(=O)COC(=O)C12CC3CC(CC(Cl)(C3)C1)C2)c1ccccc1	/	99.3	/	/	478.9	/	/	/
CCn1ncc(CN2CCC(n3nccc3NC(=O)c3ccccc3Cl)CC2)c1C	/	108.9	/	/	/	/	/	/
CCCCSc1nc2[nH]ncc2c(=O)[nH]1	i	103.0	-0.8	i	i	-9.5	/	/
CNC[C@H](Cc1ccccc1)NC[C@@H](Cc1cccc2ccccc12)NCCc1ccc(C)cc1	i	183.7	43.4*	i	265.7	-9.8	67.3*	75.8*
Cc1[nH]c2ccccc2c1C(=O)C(=O)NCc1nnnn1-c1ccc(F)cc1	/	95.0	/	/	/	/	/	/
CCCNS(=O)(=O)c1cccc(C(=O)OCc2cc(=O)oc3cc(OC)ccc23)c1	i	101.0	34.1*	i	910.0	2.6	32.7*	56.7*
Cn1c(=O)oc2cc(S(=O)(=O)N3CCN(c4ccccn4)CC3)ccc21	i	107.3	25.5*	i	252.3	-3.4	-3.3	-4.3
